Data set [1] has as its system HCT-116. The data set can be described thus: Antiproliferative activity against human HCT-116 cells harboring wild type p53 overexpressing MDM2 assessed as inhibition of cell growth incubated for 48 hrs by MTS assay. It counts as functional, cell-based. Conditions: HCT-116, 48 h. An outline of the steps: (§1)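 MTS viability: cells seeded 1×10^4/well (HCT116), 3×10^3/well (SJSA-1, LNCaP), 5×10^3/well (MCF-7), treated ~24 h after plating with DMSO-stock compounds serially diluted in medium (final DMSO ≤0.1%). Ten or more concentrations over 1–100 µM, duplicates, ≥3 independent runs. Exposure 48 h (HCT116), 72 h (MCF-7), 96 h (SJSA-1, LNCaP). MTS 0.5 mg/mL added for 15–30 min, A490. IC50 from four-parameter variable-slope fit.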
A general note: Tetrazolium dyes change colour on reduction, which living cells bring about.

Data set [2] deals with SJSA-1. The data set can be described thus: Antiproliferative activity against human SJSA-1 cells harboring wild type p53 overexpressing MDM2/4 assessed as inhibition of cell growth incubated for 96 hrs by MTS assay. Conditions: SJSA-1, 96 h. It counts as functional, cell-based. An outline of the steps:
as §1

Data set [3] relates to LNCaP. The data set can be described thus: Antiproliferative activity against human LNCaP cells harboring wild type p53 overexpressing MDM2/4 assessed as inhibition of cell growth incubated for 96 hrs by MTS assay. The data set is classed as functional, cell-based. In a few lines:
as §1

The subject of data set [4] is MCF7. The data set can be described thus: Antiproliferative activity against human MCF7 cells harboring wild type p53 overexpressing MDM2/4 assessed as inhibition of cell growth incubated for 72 hrs by MTS assay. The data set is classed as functional, cell-based. Conditions: MCF7, 72 h. An outline of the steps:
as §1

Data set [5] deals with HEK-293T. The data set can be described thus: Cytotoxicity against HEK293T cells assessed as reduction in cell viability at 15 uM incubated for 96 hrs by MTS assay relative to control. The data set is classed as toxicity, cell-based. To be noted: human. In a few lines:
(§2)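 Single-concentration MTS viability with DMSO vehicle control (final ≤0.1%) run in parallel. HEK293T: 3×10^3 cells/well, 15 µM for 96 h. HCT116 p53(-/-): 20 µM for 48 h. Compound added ~24 h after plating; MTS 0.5 mg/mL in fresh medium for 15–30 min, A490. Mean ± SD of three independent experiments, one-way ANOVA with Bonferroni test.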

A short description of data set [6]: Antiproliferative activity against human HCT116-p53-null cells assessed as reduction in cell viability at 20 uM incubated for 48 hrs by MTS assay. It counts as functional. In a few lines:
as §2

The test system of data set [7] is SJSA-1. The data set can be described thus: Induction of apoptosis in human SJSA-1 cells assessed as viable cells at 15 uM incubated for 96 hrs by Annexin V-FITC/7-AAD staining based flow cytometric analysis (reference value: 99.2%). The data set is classed as functional. To be noted: read-out: Activity. In general terms: Flow cytometry measures light scatter and fluorescence of single cells or particles in a stream.

Data set [8] deals with SJSA-1. The data set can be described thus: Induction of apoptosis in human SJSA-1 cells assessed as viable cells at 22.5 uM incubated for 96 hrs by Annexin V-FITC/7-AAD staining based flow cytometric analysis (reference value: 99.2%). Conditions: read-out: Activity. It counts as functional.
Data set [9] concerns SJSA-1. The data set can be described thus: Induction of apoptosis in human SJSA-1 cells assessed as early apoptotic cells at 22.5 uM incubated for 96 hrs by Annexin V-FITC/7-AAD staining based flow cytometric analysis (reference value: 0.3%). It counts as functional.
In data set [10] the test system is SJSA-1. The data set can be described thus: Induction of apoptosis in human SJSA-1 cells assessed as late apoptotic cells at 22.5 uM incubated for 96 hrs by Annexin V-FITC/7-AAD staining based flow cytometric analysis (reference value: 0.6%). The data set is classed as functional.
In data set [11] the test system is SJSA-1. The data set can be described thus: Induction of cell death in human SJSA-1 cells assessed as reduction in cell growth at 1.5 times IC50 incubated for 96 hrs by bright field microscopic analysis. It counts as functional, cell-based. An outline of the steps: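 Brightfield microscopy of SJSA-1 cell morphology after 96 h with DMSO vehicle or compound.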

Data set [12] concerns SJSA-1. The data set can be described thus: Induction of cell cycle arrest in human SJSA-1 cells assessed as accumulation of cells at G0/G1 phase at 15 uM incubated for 96 hrs by RNaseA/PI staining based flow cytometry analysis (reference value: 57.09 %). The data set is classed as functional.
Data set [13] has as its system SJSA-1. The data set can be described thus: Induction of cell cycle arrest in human SJSA-1 cells assessed as accumulation of cells at S phase at 15 uM incubated for 96 hrs by RNaseA/PI staining based flow cytometry analysis (reference value: 25.88 %). It counts as functional.
In data set [14] the test system is SJSA-1. The data set can be described thus: Induction of cell cycle arrest in human SJSA-1 cells assessed as accumulation of cells at G2/M phase at 15 uM incubated for 96 hrs by RNaseA/PI staining based flow cytometry analysis (reference value: 17.24 %). The data set is classed as functional.
For data set [15], the system named is SJSA-1. The data set can be described thus: Induction of cell cycle arrest in human SJSA-1 cells assessed as accumulation of cells at G0/G1 phase at 22.5 uM incubated for 96 hrs by RNaseA/PI staining based flow cytometry analysis (reference value: 57.09 %). The data set is classed as functional.
For data set [16], the system named is SJSA-1. The data set can be described thus: Induction of cell cycle arrest in human SJSA-1 cells assessed as accumulation of cells at S phase at 22.5 uM incubated for 96 hrs by RNaseA/PI staining based flow cytometry analysis (reference value: 25.88 %). The data set is classed as functional.
Data set [17] concerns SJSA-1. The data set can be described thus: Induction of cell cycle arrest in human SJSA-1 cells assessed as accumulation of cells at G2/M phase at 22.5 uM incubated for 96 hrs by RNaseA/PI staining based flow cytometry analysis (reference value: 17.24 %). The data set is classed as functional.

Calls of active or inactive are those of the source. The rule behind the calls is not given here.

As usually defined, the IC50 is the midpoint of a concentration-inhibition curve. Regarding `CCOC(=O)C1=NN(c2ccc(Cl)cc2)C2(C(=O)Nc3cc(Cl)ccc32)C1c1cccc(Cl)c1F` (stereo not given), the IC50 was found to be 18 µM in [1], 15.6 µM in [2], 10.7 µM in [3] and 15.6 µM in data set [4]. In addition, the Activity in data set [5] was 24%; in data set [6], 13%; in [9] it was 2.9%; in data set [10], 4.3%; in data set [12] it was 67.51%; in [13], 21.48%. Besides, the Activity amounted to 11.01% in data set [14], 82.19% in data set [15], 11.13% in [16] and 6.67% in data set [17]. Besides, the viability at 15 µM in data set [7] was found to be 98.6%. Further, the viability at 22.5 µM in [8] turned out to be 92.7%. In [11], the result was Active.
As to `CCOC(=O)C1=NN(C2CCCCC2)C2(C(=O)Nc3cc(Cl)ccc32)C1c1cccc(Cl)c1F` (stereo not given), the results for the IC50 in data set [1] and in data set [2] were 23.6 µM and 12.6 µM, respectively.
Consider `CCOC(=O)C1=NN(c2ccccc2)C2(C(=O)Nc3cc(Cl)ccc32)C1c1cccc(F)c1` (stereo not given), for which the 50% inhibitory concentration (IC50) in [1] worked out at 29.9 µM.
`CCOC(=O)C1=NN(C(C)(C)C)C2(C(=O)Nc3cc(Cl)ccc32)C1c1cccc(F)c1` (stereo not given): in [1], the concentration for half-maximal inhibition (IC50) stood at 44.8 µM.
Consider `CCOC(=O)C1=NN(C2CCCCC2)C2(C(=O)Nc3cc(Cl)ccc32)C1c1cccc(F)c1` (stereo not given), for which the 50% inhibitory concentration (IC50) amounted to 27.5 µM in data set [1] and 13.1 µM in [3].
Turning to `O=C(Nc1cccc(-n2cccn2)c1)C1=NN(c2ccc(Cl)cc2)C2(C(=O)Nc3cc(Cl)ccc32)C1c1cccc(O)c1` (stereo not given), the 50% inhibitory concentration (IC50) in [1] came to 20.9 µM; in data set [2] it was 17.4 µM; in data set [3], 11.5 µM; in data set [4], 12.4 µM.
Take `CC(C)(C)N1N=C(C(=O)O)C(c2cccc(Cl)c2F)C12C(=O)Nc1cc(Cl)ccc12` (stereo not given): the IC50 in data set [1] was over 100 µM.
The same measure, in the same setting: to `CCOC(=O)C1=NN(c2ccc(Cl)cc2)C2(C(=O)Nc3cc(Cl)ccc32)C1c1cccc(O)c1` (stereo not given) belongs 33.7 µM; to `CCOC(=O)C1=NN(C(C)(C)C)C2(C(=O)Nc3cc(Cl)ccc32)C1c1cccc(Cl)c1F` (stereo not given), 32.1 µM; to `CCOC(=O)C1=NN(C(C)(C)C)C2(C(=O)Nc3cc(Cl)c(F)cc32)C1c1cccc(Cl)c1F` (stereo not given), 35.1 µM.
Still for that read-out and setting: to `CCOC(=O)C1=NN(C(C)(C)C)C2(C(=O)Nc3cc(Cl)ccc32)C1c1ccc(Cl)cc1` (stereo not given) belongs 30.2 µM; to `O=C(NCCc1ccc(O)cc1)C1=NN(c2ccc(Cl)cc2)C2(C(=O)Nc3cc(Cl)ccc32)C1c1cccc(O)c1` (stereo not given), 27 µM.
In the case of `O=C(Nc1ccc(O)cc1)C1=NN(c2ccc(Cl)cc2)C2(C(=O)Nc3cc(Cl)ccc32)C1c1cccc(O)c1` (stereo not given), the half-maximal inhibitory concentration (IC50) was 27.2 µM in [1] and 14.3 µM in [4].
